APP 5'UTR act: activates APP 5'UTR luciferase reporter; SH-SY5Y APP 5'UTR luciferase reporter, luminescence; zero percent = DMSO vehicle wells; activation, % at 2 µM; actives 1% (n = 190,000); AID 1276;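 active means activation above a set limit, based on mean plus 3 SD of controls, cut at about 140% in these data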
C8 TRAIL sens: caspase-8 TRAIL sensitization. NB7+C8 cells + TRAIL, ATPlite viability luminescence. inhibition (viability loss, TRAIL sensitization), % at 10 µM. actives 1% (n = 360,000);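 active means compounds causing at least 50% loss of cell viability in the single-dose screen, relative to plate controls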
PPC-1+TRAIL kill: kills PPC-1 cancer cells in the presence of TRAIL | AID 1443 | PPC-1 cells + TRAIL, ATPLite viability luminescence | actives 0.41% (n = 220,000) | cell killing (% activity), % at 4 µM or 5 µM;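 active means cell killing above 50% in the first pass at 4 µM, then a duplicate retest at 5 µM averaging 50% or more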;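 further: plate controls were cells with TRAIL plus DMSO for no effect and medium-only wells lacking cells for full effect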
FLuc act counter: firefly luciferase counter-screen for stimulation assays | P08659 | ATPlite luciferase biochemical, luminescence, 10 min; 0 = ATP-free wells, 1 = DMSO control | activation factor at 10 µM | 200,000 tested, under 10 active;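 active means luciferase activation factor, scaled between plate controls, of at least 2 with compound at 10 µM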
Target sequence (P08659 whole entry, looked up): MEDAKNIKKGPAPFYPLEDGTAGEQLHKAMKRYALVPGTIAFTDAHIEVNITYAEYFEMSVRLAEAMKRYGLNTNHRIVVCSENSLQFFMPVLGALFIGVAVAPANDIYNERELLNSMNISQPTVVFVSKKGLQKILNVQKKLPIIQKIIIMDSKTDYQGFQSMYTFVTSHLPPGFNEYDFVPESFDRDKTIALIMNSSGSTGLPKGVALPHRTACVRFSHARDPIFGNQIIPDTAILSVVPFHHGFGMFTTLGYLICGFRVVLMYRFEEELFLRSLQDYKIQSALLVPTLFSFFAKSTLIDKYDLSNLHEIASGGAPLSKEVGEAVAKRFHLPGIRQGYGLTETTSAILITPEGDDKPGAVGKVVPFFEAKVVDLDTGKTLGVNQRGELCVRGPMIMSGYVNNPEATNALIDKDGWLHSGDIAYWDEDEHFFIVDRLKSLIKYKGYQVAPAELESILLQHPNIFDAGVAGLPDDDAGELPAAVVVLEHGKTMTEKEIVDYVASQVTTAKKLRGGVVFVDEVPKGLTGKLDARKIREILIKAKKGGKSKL
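Assay system – cell-free luciferase reagent · Medium – PBS-based ATP solution · Dosing – test compounds dosed from 2 mM stocks in 100% DMSO · Timing – 10 min, room temperature · Technique – light output (luminescence) · Measure – luminescence gain marking luciferase activators · Controls – No-ATP low control, compound-free enzyme-plus-ATP high control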
NF-kB expr up: compounds increasing NF-kB expression in human neuronal cells | NF-kB reporter expression; stronger effect = higher value | actives 1.6% (n = 190,000) | fold change at 12.5 µM; in the data active means fold change above about 3.3
FLuc inhib CS: counter-screen for luciferase assay inhibitors: firefly luciferase inhibition; AID 1006; P08659; inhibition, % at 10 µM; ATPLite firefly luciferase biochemical luminescence, 10 min; actives 1.5% (n = 200,000);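 active means inhibition above about 50% when tested at 10 µM, limit read from the data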
* hit, by the source's call; / = not tested or not shown; ! = not confirmed by another sample. In the library only some 2.2% were active in any assay of this set; here they are far more common.

SMILES | APP 5'UTR act | C8 TRAIL sens | PPC-1+TRAIL kill | FLuc act counter | NF-kB expr up | FLuc inhib CS
CC1C(=O)N(Cc2cn(CCC3OCCO3)nn2)CCS(=O)(=O)N1Cc1ccc(-c2ccc(Cl)cc2)cc1 (centres undefined) | / | 11 | / | / | / | /
CN1CC(=O)N2C(c3ccc(Cl)cc3)c3[nH]c4ccccc4c3C[C@H]2C1=O (some centres undefined) | / | 55* | / | / | / | /
Cc1ccc(SCC(=O)Nc2ccc(N3CCN(c4ccccc4)CC3)c(F)c2)cc1 | 6 | -8 | 2 | 1.1 | 1.1 | -7
Cc1ccc(-c2cc(C(=O)N3CCCc4ccccc43)no2)cc1 | 41 | 32 | 11 | 0.4 | 2.6 | 58*
CCN1CCN(Cc2ccc(NC(=O)Nc3cccs3)cc2)CC1 | 75 | 32 | 7 | 0.3 | 1.2 | 74*
COc1ccc(N/C=C2\CCOC2=O)cc1 | 22 | -1 | -9 | 1.1 | 0.99 | -6
O=c1cc(CN(Cc2ccccc2)Cc2ccccc2)c2c(ccc3ccccc32)o1 | / | 1 | / | / | / | /
CCNC(=O)C1(C)CCN(C(=O)c2ccccc2C(F)(F)F)C1 (centres undefined) | / | -12 | / | / | / | /
O=C(COc1ccc2c(c1)CCC2)Nc1ccccn1 | / | 84* | / | / | / | /
Fc1ccc2nc(N3CCOCC3)sc2c1 | 27 | 3 | -3 | 0.9 | 1.7 | 7
Nc1ccccc1Nc1cc(-c2ccccc2)[nH]n1 | 18 | 19 | 19 | 0.7 | 4.7* | 31
CCOc1cc(-c2ccccc2)nc2c1CN(S(=O)(=O)c1ccc(C)cc1)C(c1cccc(Cl)c1)C2 (centres undefined) | / | 2 | / | / | / | /
O=C(O)c1cccc(N/N=C/c2sc(N3CCOCC3)nc2-c2ccccc2)c1 | 31 | 20 | 5 | 0.4 | 2.3 | 60*
CCCCN1C(C)=CC(=C2C(=O)c3ccccc3C2=O)C=C1C | 180* | 66* | 31 | 0.2 | 3.2 | 77*
O=C1C(=Cc2ccccn2)CCc2ccccc21 | / | -1 | / | / | / | /
CCN1C/C(=C/c2ccc(OC)c(O)c2)C(=O)/C(=C/c2ccc(OC)c(O)c2)C1 | -88 | 13 | 50* | 1 | 0.24 | 0
COc1ccc(C2CC(c3c(O)cc(C)oc3=O)=NCCS2)c(OC)c1 (centres undefined) | -93 | 78* | 20 | 0.6 | 5.8* | 38
COc1cc(-c2cc(NC(C)=O)c3ncc(-c4ccc(C(C)=O)cc4)n3c2)cc(OC)c1OC | / | 9 | / | / | / | /
Cc1cc(/C=C2\Cc3ccccc3C2=O)c(C)n1-c1ccccc1 | 105 | 71* | 23 | 0.1 | 1.2 | 91*
Cc1nnc(NC(=O)c2ccc3c(c2)C(=O)N(CC2CCCO2)C3=O)s1 (centres undefined) | -3 | 12 | -6 | 0.3 | 1.1 | 67*
CCSc1ncc(/C=N/Nc2ccc(Cl)cc2)n1C | 70 | -6 | 18 | 0.9 | 5.7* | 13
Cc1nc(SCc2ccc(Cl)cc2)ncc1C(=O)O | 12 | 5 | 13 | 0.9 | 6.4* | 8
O=C(COC(=O)c1cccc(S(=O)(=O)NCc2ccccc2)c1)c1ccc2c(c1)OCCO2 | 4 | 0 | 30 | 0.5 | 0.77 | 54*
OCCN1CCN(c2ncnc3c2ncn3[C@H]2CN(Cc3cccc(C(F)(F)F)c3)C[C@@H](CO)O2)CC1 | / | -13 | / | / | / | /
O=C(NCC1CCCO1)c1[nH]c(C(F)(F)F)nc1-c1ccccc1 (centres undefined) | / | -11 | / | / | / | /
SMILES | APP 5'UTR act | C8 TRAIL sens | PPC-1+TRAIL kill | FLuc act counter | NF-kB expr up | FLuc inhib CS
CCN1CCN(Cc2ccc(NC(=O)Nc3ccccc3)cc2)CC1 | 98 | 36 | 36 | 0.4 | 1.3 | 64*
CC(=O)Nc1ccc(S(=O)(=O)NN=c2sc3ccccc3n2C)cc1N | / | -6 | / | / | / | /
N/C(=N\OC(=O)c1ccccc1Cl)c1ccc(Cl)cc1 | 58 | 83* | 33 | 0.4 | 3.7* | 56*
COc1ccc(C(=O)Nc2nnc(SCC(=O)NCc3ccco3)s2)c(OC)c1 | / | 59* | / | / | / | /
CCCCCc1cc(=O)oc2c(C(CCN3CCCCC3)c3cc(OC)c(OC)c(OC)c3)c(OC)cc(OC)c12 (centres undefined) | / | 67* | 21 | / | / | /
COc1cc(OC)cc(-c2noc([C@H]3C[C@H](O)[C@@H](CO)O3)n2)c1 | / | -2 | / | / | / | /
COCCN1C(=O)CCC1(C)C(=O)Nc1ccc2c(c1)OCCO2 (centres undefined) | / | -11 | / | / | / | /
NC(=O)c1ccc(-c2ncc(-c3ccccc3)o2)cc1 | 126 | 18 | 22 | 0.7 | 12* | 29
CCCn1c(C)cc(C(=O)CSc2nnc3n(CCC)c(=O)c4ccccc4n23)c1C | / | / | 16 | 1.1 | / | -8
COc1cccc(C(=O)Oc2c(CN3CCOCC3)cc(Cl)c3cccnc23)c1 | -38 | 46* | 15 | 1.1 | 4.6* | -6
COc1ccc(-n2nc(C(=O)NCC(=O)N3CCN(c4ccc(F)cc4)CC3)c3ccccc3c2=O)c(OC)c1 | / | 28 | / | / | / | /
COC(=O)c1ccc(N=Nc2ccccc2)cc1 | 39 | 7 | 11 | 0.4 | 3.3 | 60*
Cc1cc2nc(-c3cccnc3SCC(=O)NCc3ccco3)[nH]c2cc1C | 119 | 61* | / | / | 5.3* | /
CC(C)C[C@@H](CN1CCC[C@@H]1CN1C(=S)NC[C@@H]1Cc1ccc(O)cc1)N1C[C@H](Cc2ccc(O)cc2)N(CC2CCCCC2)C1=S | / | -5 | / | / | / | /
CCOC(=O)[C@]12CCCC=C1N(Cc1ccccc1)C(=O)[C@H](CC(=O)N1CCN(C(=O)C3CC3)CC1)C2 | / | 8 | / | / | / | /
O=c1c(=NNc2ccccc2Cl)c(=O)c2ccccc12 | 154* | 77* | 17 | 0.2 | 0.93 | 80*
Brc1cccc(-c2nc3ccc(Br)cn3c2Cc2ccccc2)c1 | / | -3 | / | / | / | /
O=C(Nc1ccc(Nc2ccccc2)cc1)c1ccco1 | 94 | 25 | -1 | 0.7 | 4.2* | 28
COc1ccc(-c2cc(C(=O)N3CCCCCC3)no2)cc1 | / | 26 | / | / | / | /
Cc1ccc(NC(=O)COc2ccccc2C(=O)NCCc2ccccc2)cc1 | / | 11 | / | / | / | /
Cc1nn(-c2ccccc2Cl)c(Cl)c1/C=N/Nc1cccc(C(=O)O)c1 | 3 | 78* | 40 | 0.1 | 9.8* | 90*
C(=N\Nc1nc(-c2ccccc2)cs1)/c1ccco1 | 156* | 12 | 23 | 0.7 | 5.2* | 26
COc1ccc(C(=O)N/N=C/c2cccc3cccnc23)cc1 | 19 | 13 | 32 | 0.4 | 1.1 | 59*
N/C(=N\N=C\c1ccc(O)c(O)c1)c1nonc1N | / | -2 | 1 | / | / | /
Cc1ccc(Cc2c(-c3ccc(Cl)cc3)nc3c(C)cc(Br)cn23)cc1 | / | 24 | / | / | / | /
SMILES | APP 5'UTR act | C8 TRAIL sens | PPC-1+TRAIL kill | FLuc act counter | NF-kB expr up | FLuc inhib CS
COc1ccc(O)c(C(=O)c2cnn(-c3ccccc3)c2)c1 | / | 4 | / | / | / | /
CCOC1=CC2=C(C(=O)C(Cl)=CC2=O)[C@@H]2CN(S(=O)(=O)c3ccc(C)cc3)[C@@H](c3ccccc3)[C@H]12 | / | 7 | / | / | / | /
CCC(C)Sc1cc(-c2nc3ccc(C)cn3c2NCc2ccccc2)ccc1OC (centres undefined) | / | 84*! | / | / | / | /
Oc1c(Cl)cccc1C=Nc1cc(C(F)(F)F)ccc1N1CCCC1 | 5 | 2 | 24 | 1.1 | 0.89 | -5
C[C@@H]1CN([C@@H](C)CO)C(=O)c2cc(Br)cnc2O[C@H]1CN(C)Cc1cccc(C(=O)O)c1 | / | -7 | / | / | / | /
CC(=O)Nc1ccc(C(=O)N2CCCC(c3cc(C(=O)NCc4cccnc4)no3)C2)cc1 (centres undefined) | / | -14 | / | / | / | /
